From ChEMBL document CHEMBL1149909, “Aurocitrin and related polyketide metabolites from the wood-decay fungus Hypocrea sp. BCC 14122” (J Nat Prod, 2008)

How the values were obtained:
[1] = system: Plasmodium falciparum; assay: Antimalarial activity against multidrug-resistant Plasmodium falciparum K1 by microculture radioisotope technique; format: functional, organism-based
[2] = Cytotoxicity against human BC cells by colorimetric method; format: functional, cell-based
Procedure, shortened: (§1)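 Colorimetric cytotoxicity read-out on four cell lines: KB (oral human epidermoid carcinoma), BC (human breast cancer), NCI-H187 (human small cell lung cancer) and Vero (African green monkey kidney […]). A reference compound was run alongside.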

[3] = system: Vero; assay: Cytotoxicity against african green monkey Vero cells by colorimetric method; format: cell-based; conditions: Chlorocebus sabaeus; procedure, shortened: as §1
[4] = system: KB; assay: Cytotoxicity against human KB cells by colorimetric method; format: functional, cell-based; procedure, shortened: as §1
[5] = system: NCI-H187; assay: Cytotoxicity against human NCI-H187 cells by colorimetric method; format: functional, cell-based; procedure, shortened: as §1

| SMILES | IC50 [1] | IC50 [2] | IC50 [3] | IC50 [4] | IC50 [5] |
| --- | --- | --- | --- | --- | --- |
| C[C@H]1[C@@H](O)O[C@@H]2O[C@@]3(C)CC[C@H]4[C@H](C)CC[C@@H]1[C@@]24OO3 [ARTENIMOL] | 4.5 nM | – | – | – | – |
| Cc1c2ccncc2c(C)c2c1[nH]c1ccccc12 [ELLIPTECINE] | – | 1200 nM | 2100 nM | 2200 nM | 2000 nM |
